HCT116 bCat-KO: beta-catenin-lacking colon tumor cell growth suppression; HCT116 beta-catenin knockout viability, CellTiter-Glo, 60 h; active compounds read low; viability, % at 10 µM; actives 1.5% (n = 140,000);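 active means viability at or under a set limit, the compound median less 4 SD, cut at about 6% in these data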
Fibroblast inh: blocks proliferation of human lung fibroblasts; LL 47 human lung fibroblast viability, ATP luminescence; active compounds read low; viability, % at 10 µM; actives 1.1% (n = 85,000); AID 719;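 active means viability at or below 50% in the single dose screen; inactive means viability above 50%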;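 further: compound exposure lasted 72 h before the ATP readout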
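test system = LL 47 human lung fibroblasts | amount = 1,150 fibroblasts seeded per well | medium = 15% FBS in IMEM | times = overnight cell rest, 72 h compound treatment at 37 °C | measured by = CellTiter-Glo luminescence measuring cellular ATP | read-out = viability percentage against median untreated-cell control | benchmarks = cell-only wells, no compound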
HUVEC inhibit: inhibitors of human endothelial cell proliferation; HUVEC proliferation, CellTiter-Glo luminescence, 72 h; active compounds read low; viability, % at 10 µM (by protocol); actives 1.1% (n = 86,000); AID 648;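 active means viability at or below 30%; inactive means viability above 30%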
H69AR growth 86K: growth inhibitors of human H69AR lung tumor cells; H69AR lung tumor viability, ATP luminescence, 72 h; active compounds read low; viability, % at 10 µM; actives 6% (n = 85,000); AID 598;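 active means viability at or below 40%; inactive means viability above 40%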;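 further: multidrug resistant small cell line overexpressing MRP-1 efflux transporter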
PTEN del growth: growth suppressors of cells with PTEN tumor suppressor deletion | HCT116 PTEN-null viability, CellTiter-Glo, 60 h; active compounds read low | viability, % at 10 µM | actives 1.2% (n = 140,000) | AID 827;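 active means viability at or below a set limit, 4 SD under the median of all tested compounds, cut at about 3.7% in these data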;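 further: PTEN knockout HCT116 line with beta catenin targeted HCT116 as companion control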
Each line names hits and unclear results; the compound was inactive in the other large screens. Shown is part of a subset that was picked to be rich in hits.

COCCN1Cc2cccc(C(=O)Nc3ccc(S(=O)(=O)N4CCCCCC4)cc3)c2C1=O	H69AR growth 86K 25 (no result: HCT116 bCat-KO, PTEN del growth)
OCc1cn(-c2ccccc2)nc1-c1ccc(-c2nn(-c3ccccc3)cc2CO)cc1	none
O=C(c1ccc(Cl)cc1)c1c[nH]cc1-c1ccccc1	none
Nc1nnc(-c2cc3ccccc3oc2=O)s1	none
COc1cc(NC(=O)C2CCCN(S(=O)(=O)c3cccc4nsnc34)C2)cc(OC)c1 (centres undefined)	none (no result: Fibroblast inh, HUVEC inhibit, H69AR growth 86K)
O=C(CN1CCCN(S(=O)(=O)c2ccc(Br)cc2)CC1)Nc1ccc2c(c1)OCO2	H69AR growth 86K 12
Cc1cccc(NC(=S)NNC(=O)c2ccco2)c1	none (no result: Fibroblast inh, HUVEC inhibit, H69AR growth 86K)
CCN1C(=O)/C(=c2/s/c(=C3\SC(C)=C(C)N3CC)c(=O)n2CC)N(c2ccccc2)C1=S	none (no result: HCT116 bCat-KO, PTEN del growth)
O=C(CN1CCCCCC1)N/N=C/c1cccc(Cl)c1Cl	none (no result: Fibroblast inh, HUVEC inhibit, H69AR growth 86K)
CCOc1ccc(C2NC(=O)C(C#N)=C(S)N2c2ccc(OC)cc2)cc1OC (centres undefined)	none
CN1CC(=O)NC1=NC(=O)c1ccc(Cl)c(S(=O)(=O)N2CCCCCC2)c1	H69AR growth 86K 12
O=c1[nH]c(CN2CCN(C/C=C/c3ccccc3)CC2)nc2cc(Cl)ccc12	HUVEC inhibit 28
Cc1ccc(CN=Cc2[nH]c3ccc(Br)c(Cl)c3c2O)cc1	H69AR growth 86K 33.1
Cc1cc(C)c(S(=O)(=O)/N=C2/C=C(Sc3ncn[nH]3)C(=O)c3ccccc32)cc1C	HCT116 bCat-KO 3.1 (no result: Fibroblast inh, HUVEC inhibit, H69AR growth 86K)
Cc1ccc(OCc2cn3cccnc3n2)cc1	none (no result: Fibroblast inh, HUVEC inhibit, H69AR growth 86K)
CCCCC(CC)CNC(=O)C(=O)c1ccccc1NC(C)=O (centres undefined)	none (no result: Fibroblast inh, HUVEC inhibit, H69AR growth 86K)
O=C(NCc1ccco1)c1ccc(S(=O)(=O)N2CCCc3ccccc32)cc1	H69AR growth 86K 31
Cc1[nH]nc(N=CC2=C(O)CC(c3ccco3)CC2=O)c1-c1ccc(Cl)cc1 (centres undefined)	H69AR growth 86K 22
C=C1N(c2ccccc2)C(=O)OC1(C)C	none (no result: Fibroblast inh, HUVEC inhibit, H69AR growth 86K)
CC(C)Oc1ccc(/C=N/NC(=O)C(CSCc2ccccc2)NC(=O)c2ccc([N+](=O)[O-])cc2)cc1 (centres undefined)	H69AR growth 86K 28.4
NC(=O)c1c(NC(=O)CSc2nnc(-c3ccccc3)n2CC2CCCO2)sc2c1CCC2 (centres undefined)	H69AR growth 86K 33
Clc1ncnc2c1oc1ccccc12	HCT116 bCat-KO 4.1 (no result: Fibroblast inh, HUVEC inhibit, H69AR growth 86K)
COC(=O)c1[nH]c2cc(C)ccc2c1NC(=O)CN1CCN(C(=O)c2ccco2)CC1	none
CCOC(=O)N(NC(=O)C(O)(CC(C)C)CC(C)C)c1ccccc1	none (no result: Fibroblast inh, HUVEC inhibit, H69AR growth 86K)
CCN(CC)S(=O)(=O)c1ccc2oc(C(=O)NCC3COc4ccccc4O3)c(C)c2c1 (centres undefined)	H69AR growth 86K 31.8
COc1ccc(C(C(=O)NC2CCCC2)N(C(=O)c2ccoc2C)c2ccc(C)cc2)cc1 (centres undefined)	none (no result: Fibroblast inh, HUVEC inhibit, H69AR growth 86K)
COC(=O)c1ccc(NC(=O)c2sc3nc(-c4ccccc4)cn3c2C)cc1	H69AR growth 86K 37
CC(C)(C)n1ncc2c(=O)n(CC(=O)NCc3ccc(F)cc3)cnc21	H69AR growth 86K 21
CC1CCN(S(=O)(=O)c2ccc(NC(=O)CN3CCOCC3)cc2)CC1	none
Cc1ccc(S(=O)(=O)NC(C)(C)CSc2ccccn2)cc1	none (no result: Fibroblast inh, HUVEC inhibit, H69AR growth 86K)
O=C(Nc1nccs1)c1c(O)c2cccc3c2n(c1=O)CCC3	Fibroblast inh 49, H69AR growth 86K 4.0
N=c1cc(C2(O)CCCCC2)n2c(nc3ccccc32)s1	H69AR growth 86K 6.8
COc1ccc(-c2n[nH]c(C)c2-c2ccc(Cl)cc2)c(O)c1OC	H69AR growth 86K 35
CC(NC(=O)c1cccs1)c1n[nH]c(=S)n1C (centres undefined)	none (no result: Fibroblast inh, HUVEC inhibit, H69AR growth 86K)
COc1ccc(-c2nnc(NC(=O)c3ccc(S(=O)(=O)N4CCCc5ccccc54)cc3)o2)cc1	HUVEC inhibit 3.0, H69AR growth 86K 17
O=C(/C=C/c1ccccc1)NC(=S)NNC(=O)c1ccco1	H69AR growth 86K 25
C#CCN1C(=O)C(O)(CC(=O)c2ccc3c(c2)OCCO3)c2ccccc21 (centres undefined)	H69AR growth 86K 35
Cc1ccc(Cl)c(NC(=O)COC(=O)c2ccccc2C(=O)c2ccc(Cl)c([N+](=O)[O-])c2)c1Cl	HCT116 bCat-KO 2.1, PTEN del growth 2.0 (no result: Fibroblast inh, HUVEC inhibit, H69AR growth 86K)
Cc1cc(NC(=O)c2cc3nc4c(c(C(F)(F)F)n3n2)CCc2ccccc2-4)no1	H69AR growth 86K 29 (no result: HCT116 bCat-KO, PTEN del growth)
O=C1SC(SC(=Nc2ccccc2)Nc2ccccc2)C(=O)N1c1ccccc1 (centres undefined)	none (no result: Fibroblast inh, HUVEC inhibit, H69AR growth 86K)
COc1ccc(C(=O)N2CC3(CC(c4ccc(Cl)cc4)=NO3)C[C@H]2C(=O)NCC(N)=O)cc1 (some centres undefined)	none (no result: Fibroblast inh, HUVEC inhibit, H69AR growth 86K)
Clc1ccccc1-c1nnc2sc(-c3ccc4c(c3)OCO4)nn12	H69AR growth 86K 23
COc1cccc(-n2cnc(=O)c3cccnc32)c1	none (no result: Fibroblast inh, HUVEC inhibit, H69AR growth 86K)
CCO/N=C(/C)c1c(O)c(C)c(-c2ccccc2)n(-c2ccccc2)c1=O	none
O=c1ccsn1Cc1ccccc1	HCT116 bCat-KO 1.3, Fibroblast inh 8.6, H69AR growth 86K 1.3
O=c1[nH]c(SCc2nc3ccccc3n2Cc2ccccc2)nc2ccccc12	HCT116 bCat-KO 2.1, PTEN del growth 2.7 (no result: Fibroblast inh, HUVEC inhibit, H69AR growth 86K)
O=C(CSc1ncn[nH]1)Nc1ccc2c(c1)CCC2	none (no result: Fibroblast inh, HUVEC inhibit, H69AR growth 86K)
Cn1nc(CC(=O)Nc2ccc(N3CCN(C(=O)OC(C)(C)C)CC3)cc2)c2ccccc2c1=O	HCT116 bCat-KO 1.2, H69AR growth 86K 37.2, PTEN del growth 1.1
CCCCNC(=S)N/N=C/C1=CCC2CC1C2(C)C (centres undefined)	none (no result: Fibroblast inh, HUVEC inhibit, H69AR growth 86K)
Cc1ccc(CN2CCC(c3nc4ccc(Cl)cc4[nH]3)CC2)cc1	none (no result: Fibroblast inh, HUVEC inhibit, H69AR growth 86K)
COc1ccc(Br)cc1C(=O)Nc1cccc(-c2nnc(-c3ccco3)o2)c1	H69AR growth 86K 8.6 (no result: HCT116 bCat-KO, PTEN del growth)
CC1CCCN(S(=O)(=O)c2ccc(NC(=O)Cn3nnc(-c4ccccc4F)n3)cc2)C1 (centres undefined)	none
Cc1cc(N2CCOCC2)nc(NCc2ccccc2)n1	none
Clc1ccc(Nc2ncnc3c2cnn3-c2ccccc2)cc1	none
CCOC(=O)COc1cccc2c(=O)n(CC(=O)NCc3ccc4c(c3)OCO4)ccc12	H69AR growth 86K 26
N#CC1=C(c2ccccc2)/C(=C/c2ccccc2)OC1=O	Fibroblast inh 5.4, HUVEC inhibit 28, H69AR growth 86K 4.0
Cc1onc(-c2c(F)cccc2Cl)c1C(=O)Nc1sc2c(c1C(N)=O)CCC2	H69AR growth 86K 16
COc1ccc(OC)c(NC(=O)COC(=O)/C=C/c2ccc(Cl)cc2)c1	none (no result: Fibroblast inh, HUVEC inhibit, H69AR growth 86K)
Cc1ccc(C)c2[nH]c(=O)c(CN(Cc3ccco3)S(=O)(=O)c3ccc4c(c3)OCCO4)cc12	none
c1ccc(N(c2ccccc2)c2nc(N3CCOCC3)nc(N3CCOCC3)n2)cc1	none (no result: HCT116 bCat-KO, PTEN del growth)
Cc1ccc(-c2cn(-c3ccccc3)c(SCC(=O)NC3CCS(=O)(=O)C3)n2)cc1C (centres undefined)	none (no result: Fibroblast inh, HUVEC inhibit, H69AR growth 86K)
CCNC(=S)N(CCc1ccccc1C)Cc1cc2cc(OC)c(OC)cc2[nH]c1=O	none (no result: Fibroblast inh, HUVEC inhibit, H69AR growth 86K)
O=C(NCCO)c1c(O)c2cccc3c2n(c1=O)CC3	none (no result: H69AR growth 86K)
CCOC(=O)c1[nH]c2ccccc2c1NC(=O)c1ccc(S(=O)(=O)N2CCCCC2)cc1	none (no result: Fibroblast inh, HUVEC inhibit, H69AR growth 86K)
CC(C)c1ccc(-c2c(C#N)c(N)nc(SCC(=O)N3CCCCC3)c2C#N)cc1	HUVEC inhibit 28

Compound activity: PubChem BioAssay, SRMLSC
